Experimental data as given in ChEMBL document CHEMBL4368914, “Tricyclic Indazoles-A Novel Class of Selective Estrogen Receptor Degrader Antagonists” (J Med Chem, 2019).

Tests used:
[1] = Half life in rat at 0.5 mg/kg, iv or 1 mg/kg, po; assay type: ADME, organism-based; settings: in vivo
Outline: (§1)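 Single IV dose of 0.5 mg/kg and oral dose of 1 mg/kg in rat and dog. Both routes were formulated in 5% DMSO:95% hydroxypropyl β-cyclodextrin (30% w/v), at 1 mL/kg IV and 4 mL/kg PO.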

[2] = Apparent permeability in human Caco2 cells at 10 uM; assay type: ADME, cell-based; settings: Caco-2
Outline: (§2)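 Compound at 10 μM incubated on cultured Caco-2 or MDCK cells. Permeability was measured apical-to-basolateral and basolateral-to-apical, and efflux ratio was taken as (B to A)/(A to B).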

[3] = Stability in pH 7.4 deuterated buffer by 1H NMR spectroscopy; assay type: physicochemical
Outline: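 Compound diluted from a 25 mM DMSO-d6 stock to a final 1 mM in each deuterated buffer. Followed by ¹H NMR (500 MHz, water suppression, 64 scans) and LC-MS at 0, 24, 72 and 192 h (8 days).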

[4] = Clearance in dog at 0.5 mg/kg, iv or 1 mg/kg, po; assay type: ADME, organism-based, Canis lupus familiaris; settings: in vivo; outline: as §1
Cytochrome P450 1A2 = target: T1, Cytochrome P450 1A2 (Homo sapiens, UniProt P05177); assay: Inhibition of CYP1A2 in human liver microsomes; assay type: ADME
T1 sequence (P05177 whole entry): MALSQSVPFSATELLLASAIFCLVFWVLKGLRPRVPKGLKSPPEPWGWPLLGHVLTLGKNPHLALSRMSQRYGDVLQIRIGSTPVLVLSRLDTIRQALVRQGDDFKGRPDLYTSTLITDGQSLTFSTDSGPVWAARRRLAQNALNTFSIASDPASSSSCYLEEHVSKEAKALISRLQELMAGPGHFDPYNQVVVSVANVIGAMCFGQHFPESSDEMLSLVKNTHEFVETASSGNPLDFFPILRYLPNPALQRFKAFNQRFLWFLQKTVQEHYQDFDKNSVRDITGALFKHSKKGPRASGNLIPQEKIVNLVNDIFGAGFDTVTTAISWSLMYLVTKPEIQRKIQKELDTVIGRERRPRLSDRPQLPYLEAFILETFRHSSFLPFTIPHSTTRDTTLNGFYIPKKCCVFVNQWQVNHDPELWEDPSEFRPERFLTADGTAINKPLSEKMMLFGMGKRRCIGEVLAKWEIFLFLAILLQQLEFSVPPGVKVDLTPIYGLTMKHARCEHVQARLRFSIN
Outline: (§3)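 High-throughput human liver microsome assay across a panel of five CYP isoforms, giving IC50.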

[5] = Solubility of the compound in phosphate buffer at pH 7.4 after 24 hrs; assay type: physicochemical
Outline: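 Solubility in aqueous phosphate buffer at pH 7.4 after 24 h at 25 °C.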

[6] = Apparent permeability in MDCK cells at 10 uM; assay type: ADME, cell-based, Canis lupus familiaris; settings: dog; outline: as §2
[7] = Fraction unbound in dog plasma by equilibrium dialysis; assay type: ADME, cell-free, Canis lupus familiaris
[8] = Efflux ratio of apparent permeability in MDCK cells at 10 uM; assay type: ADME, cell-based, Canis lupus familiaris; settings: dog; outline: as §2
[9] = Oral bioavailability in dog at 1 mg/kg; assay type: ADME, organism-based, Canis lupus familiaris; settings: in vivo; outline: as §1
[10] = Half life in dog at 0.5 mg/kg, iv or 1 mg/kg, po; assay type: ADME, organism-based, Canis lupus familiaris; settings: in vivo; outline: as §1
Mus musculus = assay: In vivo antagonist activity at ERalpha in tumor of human MCF7 cells xenografted in SCID CB17 mouse assessed as reduction in normalized PR levels at 50 mg/kg, po administered once daily for 3 days measured after 24 hrs post last dose by Western blot analysis relative to control; assay type: functional; set-up: scale not given: the % may be the effect or the level left
Outline: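 Male SCID mice carried a 0.5 mg/21 day s.c. estrogen pellet, with 5x10^6 MCF-7 cells implanted s.c. in the hind flank 24 h later. Groups of 5 were randomised at 0.5–0.8 cm³ and gavaged once daily for 3 d in PEG400/Captisol/water vehicle at 10 ml/kg. Tumours were taken 24 h post-dose, and PR was read by Western blot normalized to vinculin.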

Cytochrome P450 3A4 = Cytochrome P450 3A4 (Homo sapiens, UniProt P08684); assay: Inhibition of CYP3A4 in human liver microsomes; assay type: ADME; outline: as §3
Sequence of Cytochrome P450 3A4 (P08684 whole entry): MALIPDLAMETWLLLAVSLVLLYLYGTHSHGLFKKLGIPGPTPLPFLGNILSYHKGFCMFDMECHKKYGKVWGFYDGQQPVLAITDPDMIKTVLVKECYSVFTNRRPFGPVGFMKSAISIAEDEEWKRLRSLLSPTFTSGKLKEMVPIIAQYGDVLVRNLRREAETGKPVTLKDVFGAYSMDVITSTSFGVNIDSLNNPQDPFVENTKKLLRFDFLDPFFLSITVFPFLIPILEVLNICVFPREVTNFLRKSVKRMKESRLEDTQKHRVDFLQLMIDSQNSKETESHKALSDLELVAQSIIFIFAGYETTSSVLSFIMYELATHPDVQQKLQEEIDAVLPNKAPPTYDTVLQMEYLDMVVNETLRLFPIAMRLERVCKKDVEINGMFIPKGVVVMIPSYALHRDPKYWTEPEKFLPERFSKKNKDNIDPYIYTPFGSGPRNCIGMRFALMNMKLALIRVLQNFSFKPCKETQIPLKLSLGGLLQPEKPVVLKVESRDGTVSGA

[11] = target: Voltage-gated inwardly rectifying potassium channel KCNH2 (Homo sapiens, UniProt Q12809); assay: Inhibition of human ERG by plate based planar patch clamp assay
Sequence of Voltage-gated inwardly rectifying potassium channel KCNH2 (Q12809 whole entry): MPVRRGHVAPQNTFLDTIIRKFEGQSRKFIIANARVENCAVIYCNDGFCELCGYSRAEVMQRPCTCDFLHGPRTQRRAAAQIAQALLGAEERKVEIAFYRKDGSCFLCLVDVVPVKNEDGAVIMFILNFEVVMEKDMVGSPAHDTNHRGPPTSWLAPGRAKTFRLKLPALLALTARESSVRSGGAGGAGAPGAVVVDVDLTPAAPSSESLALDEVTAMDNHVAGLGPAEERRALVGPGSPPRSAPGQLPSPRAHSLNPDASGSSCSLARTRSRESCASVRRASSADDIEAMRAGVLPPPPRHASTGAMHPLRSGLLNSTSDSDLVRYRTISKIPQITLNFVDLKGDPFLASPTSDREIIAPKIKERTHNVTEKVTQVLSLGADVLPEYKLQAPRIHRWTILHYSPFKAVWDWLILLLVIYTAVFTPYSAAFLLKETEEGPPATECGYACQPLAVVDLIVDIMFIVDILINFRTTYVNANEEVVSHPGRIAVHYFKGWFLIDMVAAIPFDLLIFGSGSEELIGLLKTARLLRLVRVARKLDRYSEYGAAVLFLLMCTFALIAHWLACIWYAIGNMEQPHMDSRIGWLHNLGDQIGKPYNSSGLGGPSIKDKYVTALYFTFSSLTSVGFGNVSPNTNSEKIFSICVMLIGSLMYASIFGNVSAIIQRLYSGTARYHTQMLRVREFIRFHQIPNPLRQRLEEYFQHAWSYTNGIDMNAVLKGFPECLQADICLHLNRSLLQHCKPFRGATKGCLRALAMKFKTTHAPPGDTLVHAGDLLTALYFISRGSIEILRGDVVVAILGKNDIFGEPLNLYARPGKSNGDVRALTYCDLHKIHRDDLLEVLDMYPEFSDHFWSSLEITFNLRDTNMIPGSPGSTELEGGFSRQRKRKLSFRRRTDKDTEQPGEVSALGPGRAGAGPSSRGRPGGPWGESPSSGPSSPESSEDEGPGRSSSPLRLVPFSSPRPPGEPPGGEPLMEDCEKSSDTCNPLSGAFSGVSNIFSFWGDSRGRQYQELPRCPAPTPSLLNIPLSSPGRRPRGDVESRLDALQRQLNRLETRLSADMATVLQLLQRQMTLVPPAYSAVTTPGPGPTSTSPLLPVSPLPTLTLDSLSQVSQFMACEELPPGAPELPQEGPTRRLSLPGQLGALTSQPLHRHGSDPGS

Cytochrome P450 2D6 = Cytochrome P450 2D6 (Homo sapiens, UniProt P10635); assay: Inhibition of CYP2D6 in human liver microsomes; assay type: ADME; outline: as §3
Sequence of Cytochrome P450 2D6 (P10635 whole entry): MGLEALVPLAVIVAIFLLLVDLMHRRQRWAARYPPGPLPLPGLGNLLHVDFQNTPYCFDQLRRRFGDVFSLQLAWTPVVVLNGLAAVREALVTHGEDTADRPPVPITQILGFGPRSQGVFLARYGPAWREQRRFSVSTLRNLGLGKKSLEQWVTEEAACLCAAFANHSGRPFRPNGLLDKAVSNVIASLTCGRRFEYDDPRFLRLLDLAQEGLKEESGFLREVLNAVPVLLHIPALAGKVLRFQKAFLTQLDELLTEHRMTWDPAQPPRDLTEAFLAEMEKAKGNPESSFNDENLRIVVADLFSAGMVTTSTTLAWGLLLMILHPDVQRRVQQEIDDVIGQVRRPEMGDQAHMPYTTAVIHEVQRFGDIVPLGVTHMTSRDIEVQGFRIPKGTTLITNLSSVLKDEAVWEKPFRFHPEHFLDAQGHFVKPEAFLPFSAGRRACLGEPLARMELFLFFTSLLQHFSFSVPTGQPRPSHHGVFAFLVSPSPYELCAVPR

[12] = Glutathione reactivity in human liver microsomes assessed as GSH trapping ratio of compound to clozapine; assay type: ADME, Microsome
Outline: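 Glutathione trapping in human liver microsomes, expressed as a ratio to clozapine.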

Cytochrome P450 2C9 = Cytochrome P450 2C9 (Homo sapiens, UniProt P11712); assay: Inhibition of CYP2C9 in human liver microsomes; assay type: ADME; outline: as §3
Sequence of Cytochrome P450 2C9 (P11712 whole entry): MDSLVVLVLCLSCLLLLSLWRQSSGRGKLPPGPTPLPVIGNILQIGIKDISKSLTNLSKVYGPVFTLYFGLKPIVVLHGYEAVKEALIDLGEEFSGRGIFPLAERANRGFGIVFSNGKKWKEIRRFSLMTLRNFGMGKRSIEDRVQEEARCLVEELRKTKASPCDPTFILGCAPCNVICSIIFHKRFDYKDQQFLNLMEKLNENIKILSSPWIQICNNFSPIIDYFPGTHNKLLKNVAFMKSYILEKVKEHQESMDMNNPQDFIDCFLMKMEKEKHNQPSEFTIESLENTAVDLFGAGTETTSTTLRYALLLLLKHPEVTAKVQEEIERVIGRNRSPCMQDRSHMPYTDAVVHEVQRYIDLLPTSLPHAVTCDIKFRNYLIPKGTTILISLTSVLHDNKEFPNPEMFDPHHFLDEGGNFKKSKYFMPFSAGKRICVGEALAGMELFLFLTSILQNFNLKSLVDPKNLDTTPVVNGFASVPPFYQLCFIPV

Estrogen receptor [13] = target: T2, Estrogen receptor (Homo sapiens, UniProt P03372); assay: Induction of ERalpha degradation in human MCF7 cells assessed as reduction in ERalpha protein expression after 5 hrs in absence of […] tamoxifen by formaldehyde-staining based assay; assay type: cell-based
T2 sequence (P03372 whole entry): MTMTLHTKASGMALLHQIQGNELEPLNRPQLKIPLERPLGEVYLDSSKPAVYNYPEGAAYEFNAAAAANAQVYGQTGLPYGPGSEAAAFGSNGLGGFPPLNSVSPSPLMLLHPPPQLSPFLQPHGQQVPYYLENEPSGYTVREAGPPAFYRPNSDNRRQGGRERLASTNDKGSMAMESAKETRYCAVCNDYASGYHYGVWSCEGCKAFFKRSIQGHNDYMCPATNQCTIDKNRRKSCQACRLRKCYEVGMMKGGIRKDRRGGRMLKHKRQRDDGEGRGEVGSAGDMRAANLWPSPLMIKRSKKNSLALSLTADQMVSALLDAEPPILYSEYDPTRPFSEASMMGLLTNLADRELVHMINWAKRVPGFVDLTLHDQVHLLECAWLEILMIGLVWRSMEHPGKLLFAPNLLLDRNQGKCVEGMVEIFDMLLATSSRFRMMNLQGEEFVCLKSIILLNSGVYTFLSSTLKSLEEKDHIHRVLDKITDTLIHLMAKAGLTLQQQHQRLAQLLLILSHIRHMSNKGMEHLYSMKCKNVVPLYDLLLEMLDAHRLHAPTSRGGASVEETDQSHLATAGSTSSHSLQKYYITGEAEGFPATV

[14] = Oral bioavailability in rat at 1 mg/kg; assay type: ADME, organism-based; settings: in vivo; outline: as §1
Estrogen receptor [15] = target: T2, Estrogen receptor; assay: Induction of ERalpha degradation in human MCF7 cells assessed as reduction in ERalpha protein expression after 5 hrs in presence of […] tamoxifen by formaldehyde-staining based assay; assay type: cell-based
[16] = Volume of distribution at steady state in rat at 0.5 mg/kg, iv or 1 mg/kg, po; assay type: ADME, organism-based; settings: in vivo, read-out: Vdss; outline: as §1
[17] = Intrinsic clearance in rat hepatocytes assessed per million cells; assay type: ADME, cell-based, Hepatocyte; settings: read-out: CLH
Outline: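 Rate of metabolism (µl/min/10⁶ cells) measured from DMSO stock in isolated hepatocytes diluted to 1x10⁶ cells/mL.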

- half-life [1]: 1.2 h
- Papp at 10 µM [2]: 6.9 ×10⁻⁶ cm/s
- Stability [3]: Stable
- clearance [4]: 5.9 mL/min/kg
- IC50 (Cytochrome P450 1A2): > 30000 nM
- solubility at 24 h [5]: > 1000 µM
- Papp at 10 µM [6]: 11 ×10⁻⁶ cm/s
- fraction unbound [7]: 0.0032
- efflux ratio at 10 µM [8]: 0.6
- bioavailability [9]: 45%
- half-life [10]: 6.1 h
- IC50 (Cytochrome P450 3A4): 13000 nM
- IC50 (Cytochrome P450 2D6): > 30000 nM
- Ratio [12]: < 0.04
- IC50 (Cytochrome P450 2C9): 2500 nM
- IC50 (Estrogen receptor [13]): 0.251 nM
- bioavailability [14]: 31%
- IC50 (Estrogen receptor [15]): 7.94 nM
- Vd [16]: 1.6 L/kg
- hepatocyte CLint [17]: 26 µL/min/1e6 cells
SMILES: C[C@@H]1Cc2c(ccc3[nH]ncc23)[C@@H](c2c(F)cc(/C=C/C(=O)O)cc2F)N1CC(C)(C)F
- Activity (Mus musculus): 93%
- IC50 [11]: > 100000 nM
